# High-throughput results deposited in PubChem by several laboratories.
# Compounds with a hit are over-represented: about 1.9% of the library has one in this group of screens.
# Rtt109 Vps75: inhibitors of C. albicans Rtt109/Vps75 HAT, primary screen, biochemical, ThioGlo CoA-SH fluorescence, plate reader | purified Rtt109/Vps75, 4 h | Histone acetyltransferase RTT109 (Candida albicans (strain SC5314 / ATCC MYA-2876)), … | 330,000 compounds, 0.16% hits | inhibition, % at 34.9 µM | AID 540336, 2011;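 active = inhibition of at least 50% in every replicate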
# Target sequence (Q5AAJ8 whole entry, looked up): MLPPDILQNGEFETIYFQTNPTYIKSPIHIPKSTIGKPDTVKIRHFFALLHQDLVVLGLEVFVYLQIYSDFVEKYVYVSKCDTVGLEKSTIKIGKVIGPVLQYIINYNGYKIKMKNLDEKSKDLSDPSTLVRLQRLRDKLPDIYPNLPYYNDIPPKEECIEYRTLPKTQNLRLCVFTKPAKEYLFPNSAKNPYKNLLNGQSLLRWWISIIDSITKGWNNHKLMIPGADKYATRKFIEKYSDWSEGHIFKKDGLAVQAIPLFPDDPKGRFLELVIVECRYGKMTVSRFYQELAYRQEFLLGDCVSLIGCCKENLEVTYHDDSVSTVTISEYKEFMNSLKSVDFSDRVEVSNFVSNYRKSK
# FGF22 binding: binders of human FGF22 protein, primary screen, FGF22 synaptogenesis inhibitor project, biophysical, thermal shift, single point | Fibroblast growth factor 22 (Homo sapiens), Q9HCT0 | recombinant FGF22 thermal shift, SYPRO orange fluorescence; percent of sucrose octasulfate shift, DMSO zero | activity (Tm shift, normalised), % at 9.99 µM | 340,000 compounds, 1.5% hits | AID 651658, 2012;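 active = mean Tm shift, scaled 0 neutral to 100 positive control, at about 1.3% or above, every replicate too, limit read from the data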
# Target sequence (Q9HCT0 whole entry, looked up): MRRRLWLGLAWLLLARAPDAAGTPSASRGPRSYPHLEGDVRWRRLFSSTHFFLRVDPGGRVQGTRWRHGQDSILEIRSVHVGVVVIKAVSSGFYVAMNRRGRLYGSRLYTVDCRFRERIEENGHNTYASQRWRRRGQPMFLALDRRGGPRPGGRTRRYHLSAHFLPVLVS
# Efflux pump inh: inhibitors of Candida efflux pumps in yeast, primary screen, S. cerevisiae, Nile Red, multiplex | 330,000 compounds, 0.44% hits | AID 485275, 2010 | S. cerevisiae Candida pump triplex | inhibition, % at 10 µM;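 active = plate passing quality check with inhibition over a set limit, or well fluorescence over plate mean plus 4 SD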;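 note: Nile Red retained in pooled yeast measured as flow cytometry median fluorescence; 0% = buffer negative control and 100% = Enniatin B positive control; higher means more Nile Red kept so more efflux inhibition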
# ARFGAP1 inh: inhibitors of rat ARFGAP1 GAP activity, primary screen, biochemical, fluorescence polarization, GDP tracer; AID 651572, 2012; Arfgap1-stimulated ARF1 GTP hydrolysis, GDP FP detection; ADP-ribosylation factor GTPase-activating protein 1 (Rattus norvegicus), Q62848; inhibition, % at 16.5 µM; 360,000 compounds, 0.26% hits;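 active = inhibition above a per-plate limit, mean inhibition of low control wells plus 3 SD, cut at about 25% in these data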;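 note: 0% = DMSO wells with enzyme and 100% = wells lacking Arfgap1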
# Target sequence (Q62848 1-136 limits assumed): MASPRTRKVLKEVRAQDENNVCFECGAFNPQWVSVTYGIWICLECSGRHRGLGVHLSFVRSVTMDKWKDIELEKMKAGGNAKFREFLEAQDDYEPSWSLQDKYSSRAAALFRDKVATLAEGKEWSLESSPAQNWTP
#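 Material: truncated rat Arfgap1 GAP domain; Incubation: compound-enzyme preincubation 20 min, reaction 120 min, detection 60 min, 25 °C; Read-out: percent inhibition of Arfgap1-stimulated GTP hydrolysis; Technique: FP, GDP Alexa 633 tracer displaced from anti-GDP antibody, 620/688 nm; Controls: No-Arfgap1 wells (100%) versus DMSO full-reaction wells (0%); Replication: single well per compound.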
# ASAP1 GAP inh: inhibitors of human ASAP1 ArfGAP activity, primary screen, biochemical, fluorescence polarization; Arf-GAP with SH3 domain, ANK repeat and PH domain-containing protein 1 (Homo sapiens), …; ASAP1-stimulated ARF1 GTP hydrolysis, GDP FP detection; inhibition, % at 16.5 µM; 360,000 compounds, 0.19% hits; AID 624377, 2012; in the data active = inhibition above about 25%;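 note: 0% = vehicle with enzyme and substrate and 100% = no enzyme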
# Numbers without * were called inactive; . = no result given.
SMILES,Rtt109 Vps75,FGF22 binding,Efflux pump inh,ARFGAP1 inh,ASAP1 GAP inh
Cc1ccc(NC(=O)COC(=O)CCc2c[nH]c3ccccc23)cc1[N+](=O)[O-],1.0,43.0*,0.0,2.2,16.9
COc1ccc(C(=O)CN2C(=O)c3ccccc3C2=O)c(OC)c1,24.3,0.1,0.1,6.5,-1.7
S=C1NCN(Cc2ccco2)CN1CCc1ccccc1,-4.2,0.0,1.0,4.1,11.2
CC(C)c1ccc(N(CC(=O)NCCSCc2ccco2)S(C)(=O)=O)cc1,-5.7,0.4,0.4,-17.2,4.4
CCN(C[C@H]1N[C@@](C)(C(=O)OC)[C@H]2C(=O)N(C)C(=O)[C@@H]12)C(=O)COC,0.3,43.0*,-0.5,-12.3,-15.3
Cc1ccc(OCC(=O)Nc2nnc(C3CCCO3)s2)c(Br)c1 (configuration not stated),-4.6,44.0*,0.0,-5.3,14.5
NC(=O)N/N=C/c1ccccc1OC(=O)c1ccccc1Br,-1.1,42.9*,0.0,-3.0,5.8
CCCC(=O)Oc1ccc(N(C(=O)CCC)S(=O)(=O)c2cccs2)cc1,-0.5,43.3*,0.2,-7.8,14.8
C[C@@H]1CCCCO[C@@H](CN(C)S(=O)(=O)c2ccc(F)cc2)[C@H](C)CN([C@@H](C)CO)C(=O)c2cc(NC(=O)Nc3ccccc3)ccc2O1,.,0.1,.,.,.
CCCCN(CC)CCCNC(=O)c1cn(CC)c2ccc(S(=O)(=O)N3CCc4ccccc4C3)cc2c1=O,19.4,43.0*,0.1,4.6,1.4
CC(=O)OC1CCC2(C)C3CCC4(C)C(C(C)=O)CCC4C3CC3OC32C1 (configuration not stated),6.5,43.1*,.,-9.0,2.9
CC(=O)OCCNc1cc(Sc2nc3ccccc3[nH]2)c2nonc2c1[N+](=O)[O-],70.2*,.,0.0,4.3,4.0
O=C(NC1=NCCS1)c1ccccc1OCc1ccccc1Cl,-2.2,43.9*,0.5,0.7,5.8
Cc1cc(C(=O)COc2ccc(C#N)cc2)c(C)n1CC1CCCO1 (configuration not stated),.,43.2*,0.0,7.0,-0.8
CC(C)CCNC(=O)COc1cccc2c1OC(C)(C)C2,-7.9,43.1*,0.1,7.3,-15.7
CC(=O)N1CCN(C(=O)CSc2ncnc3sc(C)c(C)c23)CC1,0.0,0.1,0.0,7.0,-1.1
O=C(Nc1nnc(-c2ccccc2)o1)c1nc2ccccc2s1,-1.2,-0.2,-0.2,-1.7,2.0
O=[N+]([O-])c1ccccc1S(=O)(=O)N1CCCCC1,-0.5,.,-0.1,14.2,0.6
O=C(C[C@H]1C[C@H]2c3cc(NC(=O)c4cccnc4)ccc3O[C@H]2[C@H](CO)O1)NCCc1ccccc1,.,-0.2,.,.,.
Cc1nc2ccccc2c(=O)n1NC(=O)c1ccc([N+](=O)[O-])cc1,-0.4,43.1*,-0.1,0.7,-18.5
CN(C)S(=O)(=O)c1ccc(NC(=O)CCNC(=O)c2ccc([N+](=O)[O-])cc2)cc1,-5.3,43.2*,0.2,0.2,8.9
CCOC(=O)c1ccc(NC(=O)N2CCN(C(=O)C3CCCO3)CC2)cc1 (configuration not stated),1.3,43.2*,0.0,7.6,2.8
COC(=O)CSc1nnc(CSc2nc(C)cc(C)n2)o1,.,-0.2,0.3,4.3,3.0
Cc1ccc(-c2cc(C(=O)Nc3c(C)n(C)n(-c4ccccc4)c3=O)c3ccccc3n2)cc1,-1.7,43.1*,0.0,-9.5,-2.0
Cc1cccc(OCC(=O)Nc2ccccc2-c2ccccc2)c1,-3.3,.,-0.2,9.8,-1.5
SMILES,Rtt109 Vps75,FGF22 binding,Efflux pump inh,ARFGAP1 inh,ASAP1 GAP inh
CC[N+](CC)(CCCCS(=O)(=O)[O-])CCNP1(=O)C=C(c2ccccc2)OC(c2ccccc2)=C1,5.4,43.8*,0.2,-9.6,5.5
COc1ccccc1N(Cc1cc(=O)[nH]c2ccccc12)C(=O)c1cccc([N+](=O)[O-])c1,12.1,43.3*,0.1,-7.0,-9.9
C/C(=N\OC(=O)NC(C)C)c1sc(-c2ccc(Cl)cc2)nc1C,15.6,.,0.1,1.3,5.6
Cc1ncc([N+](=O)[O-])n1CCOC(=O)c1ccccc1,-6.7,.,0.5,-13.4,7.4
O=C(Nc1ccccc1)N[C@H](Cc1ccccc1)Cn1cc(CN2C(=O)COC[C@H]2c2ccccc2)nn1,.,-1.1,.,.,.
CCOc1ccc(CN2CCN(Cc3cc4ccccc4[nH]3)CC2CCO)cc1 (configuration not stated),.,43.4*,.,0.1,3.7
O=C(N/C=C/n1cnc2cc(C(F)(F)F)ccc21)c1ccccc1F,1.4,44.3*,0.0,2.6,-0.3
CC(=O)Nc1ccc(C(=O)OCCCOC(=O)c2ccc(NC(C)=O)cc2)cc1,0.3,0.0,0.2,1.2,3.4
COCC(=O)N1C[C@H](C)[C@H](OC)CN(C)C(=O)c2cc(NC(=O)Nc3ccccc3)ccc2OC[C@H]1C,.,0.2,.,.,.
COc1ccc(NC(=O)CSc2ccccc2)cn1,9.4,43.4*,-0.1,1.4,-8.9
O=c1c2c3nc4ccccc4nc3n(CC3CCCO3)c2ncn1CCc1ccccc1 (configuration not stated),10.4,.,0.1,-6.8,6.1
C/C(=N\NC(=O)CCc1c[nH]c2ccccc12)c1ccc([N+](=O)[O-])cc1,-3.2,43.7*,-0.1,9.0,10.5
C#CCN1C=CC(=O)[C@@H](OC(=O)Nc2ccccc2Br)[C@H]1c1ccccc1Br,3.4,0.4,.,-8.3,16.3
Cc1cccc(C(=O)NNC(=O)c2ccco2)c1,.,43.0*,0.2,-2.9,8.8
O=Cc1ccc2c(c1)CCN2Cc1ccccc1,-0.9,0.2,0.2,6.0,7.7
O=C(NC1=NCCS1)c1ccc(F)c(S(=O)(=O)N2CCOCC2)c1,15.7,-0.2,0.4,-1.1,-1.6
O=C(NCC(=O)N1CCCCC1)c1ccc2ccccc2c1,51.7*,0.0,-0.2,0.3,-7.4
CCCn1cnc2c(cnn2-c2ccc(F)cc2)c1=O,-0.7,.,0.1,1.0,-1.5
CCc1c(C)nc(SCC(=O)N2CCN(c3ccccc3)CC2)[nH]c1=O,.,43.9*,-0.1,-6.9,-3.2
O=C(Nc1cccc(S(=O)(=O)N2CCOCC2)c1)c1cnn2c(C(F)F)cc(-c3ccccc3)nc12,-10.6,0.7,-0.1,-5.4,-3.0
COc1ccc(-n2c(=O)[nH]cc(C(=O)Nc3ccccc3)c2=O)cc1,-6.3,0.1,-0.1,3.0,5.2
CC(c1ccccc1)n1c(N2CCNCC2)nc2c1c(=O)[nH]c(=O)n2C (configuration not stated),64.9*,-0.2,-0.1,14.5,15.9
COc1ccc(-c2cn(CC[C@H]3CC[C@@H](NC(=O)Nc4ccc(F)cc4)[C@@H](CO)O3)nn2)cc1,.,1.0,.,.,.
Fc1ccc(-n2cc(-c3ccccc3)c3c(NN4CCOCC4)ncnc32)cc1,6.6,0.0,-0.1,-11.1,-0.8
